Data taken from ChEMBL document CHEMBL2380254, “Optimization of tocotrienols as antiproliferative and antimigratory leads” (Eur J Med Chem, 2013).

How the values were obtained:
MCF7 = assay: Antiproliferative activity against human MCF7 cells by MTT assay; type: functional, cell-based
Summary of the method: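 Cells plated at 8 × 10^3/well (MDA-MB-231) or 10^4/well (MCF7) in 96-well plates. Compounds fed in media with 5% FBS (MDA-MB-231) or 1% FBS (MCF7). MTT read-out of viable cells.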

MDA-MB-231 = assay: Growth inhibition of human MDA-MB-231 cells assessed as cell growth at 10 uM after 48 hrs by sulforhodamine B assay; type: functional; settings: MDA-MB-231, 48 h, read-out: Activity
Summary of the method: (§1)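 Single-dose NCI-60 screen: adherent cells in RPMI 1640 with 5% FBS were exposed to 10 µM for 48 h at 37 °C after a 24 h preincubation. They were fixed in situ with cold TCA (10% final), stained with 0.4% SRB in 1% acetic acid, solubilized in 10 mM Tris base, and read at 515 nm. Percent growth was taken relative to time-zero and control plates.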

ACHN = assay: Growth inhibition of human ACHN cells assessed as cell growth at 10 uM after 48 hrs by sulforhodamine B assay; type: functional; settings: read-out: Activity
Summary of the method: (§2)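 NCI-60 single-dose screen at 10 µM: cells in RPMI 1640 with 5% FBS, preincubated 24 h, then exposed 48 h at 37 °C. TCA fixation (16% final for suspension cells), SRB staining, absorbance 515 nm. Percent growth relative to time-zero and untreated control plates; negative values indicate cell kill.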

OVCAR-3 = assay: Growth inhibition of human OVCAR3 cells assessed as cell growth at 10 uM after 48 hrs by sulforhodamine B assay; type: functional; settings: OVCAR-3, 48 h, read-out: Activity; summary of the method: as §1
SK-MEL-2 = assay: Growth inhibition of human SK-MEL-2 cells assessed as cell growth at 10 uM after 48 hrs by sulforhodamine B assay; type: functional; settings: SK-MEL-2, 48 h, read-out: Activity; summary of the method: as §1
SF-295 = assay: Growth inhibition of human SF295 cells assessed as cell growth at 10 uM after 48 hrs by sulforhodamine B assay; type: functional; settings: SF-295, 48 h, read-out: Activity; summary of the method: as §1
SW-620 = assay: Growth inhibition of human SW620 cells assessed as cell growth at 10 uM after 48 hrs by sulforhodamine B assay; type: functional; settings: SW-620, 48 h, read-out: Activity
Summary of the method: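 Single-dose NCI-60 test at 10 µM. Cells were grown in RPMI 1640 with 5% FBS and 2 mM L-glutamine, preincubated 24 h, with T0 plates TCA-fixed. Exposure was 48 h at 37 °C, 5% CO2. Cells were fixed with cold TCA (final 10%, 4 °C, 60 min), stained with SRB and read at 515 nm. Percent growth was taken relative to T0 and untreated control; negative values denote cell kill.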

NCI-H23 = assay: Growth inhibition of human NCI-H23 cells assessed as cell growth at 10 uM after 48 hrs by sulforhodamine B assay; type: functional; settings: NCI-H23, 48 h, read-out: Activity; summary of the method: as §1
NCI-H226 = assay: Growth inhibition of human NCI-H226 cells assessed as cell growth at 10 uM after 48 hrs by sulforhodamine B assay; type: functional; settings: NCI-H226, 48 h, read-out: Activity; summary of the method: as §1
HOP-62 = assay: Growth inhibition of human HOP62 cells assessed as cell growth at 10 uM after 48 hrs by sulforhodamine B assay; type: functional; settings: HOP-62, 48 h, read-out: Activity; summary of the method: as §2
RPMI-8226 = assay: Growth inhibition of human RPMI8226 cells assessed as cell growth at 10 uM after 48 hrs by sulforhodamine B assay; type: functional; settings: RPMI-8226, 48 h, read-out: Activity
Summary of the method: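 Single 10 µM dose applied to suspension cells in RPMI 1640 with 5% FBS and 2 mM L-glutamine for 48 h at 37 °C. Settled cells were fixed with 80% TCA (16% final), stained with SRB, and read at 515 nm. Percent growth was calculated against time-zero and untreated control optical densities.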

HL-60(TB) = assay: Growth inhibition of human HL-60(TB) cells assessed as cell growth at 10 uM after 48 hrs by sulforhodamine B assay; type: functional; settings: HL-60, 48 h, read-out: Activity
Summary of the method: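 NCI-60 single-dose screen run at 10 µM on HL-60(TB) suspension cells in RPMI 1640 with 5% FBS and 2 mM L-glutamine. Cells were preincubated for 24 h, with a time-zero plate fixed then. Exposure lasted 48 h at 37 °C. Settled cells were fixed with TCA (16% final), stained with SRB and read at 515 nm. Percent growth is relative to control and T0.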

MDA-MB-468 = assay: Growth inhibition of human MDA-MB-468 cells after 48 hrs by sulforhodamine B assay; type: functional; settings: MDA-MB-468, 48 h
Summary of the method: (§3)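 NCI-60 panel cells grown in RPMI 1640 with 5% FBS and 2 mM L-glutamine, seeded at 5000–40,000 cells/well and preincubated 24 h. Five 10-fold dilutions (0.001–100 µM) from DMSO stocks were added for 48 h at 37 °C. Adherent cells were fixed with cold TCA (10% final) for 60 min at 4 °C, stained with 0.4% SRB, and read at 515 nm. GI50 was set where 100×(T−T0)/(C−T0)=50.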

T47D = assay: Growth inhibition of human T47D cells after 48 hrs by sulforhodamine B assay; type: functional
Summary of the method: (§4)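 NCI-60 five-dose screen. Cells were grown in RPMI 1640 with 5% FBS and 2 mM L-glutamine, plated at 5000–40,000 cells/well and incubated 24 h before dosing, with T0 plates TCA-fixed. DMSO stocks were diluted to doses of […] and exposed 48 h at 37 °C, 5% CO2. Cells were fixed with cold TCA (final 10%, 60 min, 4 °C), stained with 0.4% SRB in 1% acetic acid for 10 min, solubilized in 10 mM trizma base and read at 515 nm. GI50 is where 100×(T−T0)/(C−T0)=50.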

PC-3 = assay: Growth inhibition of human PC3 cells after 48 hrs by sulforhodamine B assay; type: functional; settings: PC-3, 48 h; summary of the method: as §3
UO-31 = assay: Growth inhibition of human UO31 cells after 48 hrs by sulforhodamine B assay; type: functional; settings: UO-31, 48 h; summary of the method: as §4
SN12C = assay: Growth inhibition of human SN12C cells after 48 hrs by sulforhodamine B assay; type: functional; summary of the method: as §4
786-0 = assay: Growth inhibition of human 786-0 cells after 48 hrs by sulforhodamine B assay; type: functional; settings: 786-0, 48 h
Summary of the method: (§5)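 NCI-60 screen: cells in RPMI 1640 with 5% FBS and 2 mM glutamine, 5000–40,000 cells/well, preincubated 24 h. Five concentrations (10-fold dilutions; 100 to 0.001 µM) applied for 48 h at 37 °C. TCA fixation, SRB stain, absorbance at 515 nm. Time-zero plates included; GI50 where 100×(T−T0)/(C−T0)=50.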

HT-29 = assay: Growth inhibition of human HT-29 cells after 48 hrs by sulforhodamine B assay; type: functional; settings: HT-29, 48 h; summary of the method: as §5
HCT-15 = assay: Growth inhibition of human HCT15 cells after 48 hrs by sulforhodamine B assay; type: functional; settings: HCT-15, 48 h; summary of the method: as §5
RXF 393 = assay: Growth inhibition of human RXF393 cells assessed as cell growth at 10 uM after 48 hrs by sulforhodamine B assay; type: functional; settings: RXF 393, 48 h, read-out: Activity; summary of the method: as §1

Compound | IC50 (MCF7) | growth at 10 µM (MDA-MB-231) | growth at 10 µM (ACHN) | growth at 10 µM (OVCAR-3) | growth at 10 µM (SK-MEL-2) | growth at 10 µM (SF-295) | growth at 10 µM (SW-620) | growth at 10 µM (NCI-H23) | growth at 10 µM (NCI-H226) | growth at 10 µM (HOP-62) | growth at 10 µM (RPMI-8226) | growth at 10 µM (HL-60(TB)) | GI50 (MDA-MB-468) | GI50 (T47D) | GI50 (PC-3) | GI50 (UO-31) | GI50 (SN12C) | GI50 (786-0) | GI50 (HT-29) | GI50 (HCT-15) | also measured
CC(C)=CCC/C(C)=C/CC/C(C)=C/CC[C@]1(C)CCc2c3c(c(C)c(C)c2O1)OCN(CCCCCO)C3 | > 20 µM | 55% | 101% | 65.2% | 107% | 92.7% | -18.6% | 94.5% | 102% | 114% | 1.02% | 37.2% | 4.14 µM | 6.17 µM | 5.71 µM | 4.64 µM | 5.56 µM | 6.47 µM | 3.74 µM | 6.24 µM | –
CC(C)=CCC/C(C)=C/CC/C(C)=C/CC[C@]1(C)CCc2c3c(c(C)c(C)c2O1)OCN(CCCCCCO)C3 | > 20 µM | 9.83% | 68.6% | – | 91.8% | 61.7% | -29.4% | 47% | 97.3% | -23.3% | 82.4% | 65.9% | 2.61 µM | 2.84 µM | 2.52 µM | 2.27 µM | 2.5 µM | 2.79 µM | 3.04 µM | 2.69 µM | growth at 10 µM (RXF 393): 22.4%
CC(C)=CCC/C(C)=C/CC/C(C)=C/CC[C@]1(C)CCc2c3c(c(C)c(C)c2O1)OCN(CCCCCCCCO)C3 | > 20 µM | 40.7% | 79.6% | 31.7% | 71.7% | 48.1% | 10.1% | 56.1% | 91.6% | 63.2% | 71.2% | 31% | 2.57 µM | 3.03 µM | 2.37 µM | 2.37 µM | 2.55 µM | 2.72 µM | 3.26 µM | 3.32 µM | growth at 10 µM (RXF 393): -10.7%
CC(C)=CCC/C(C)=C/CC/C(C)=C/CC[C@]1(C)CCc2c3c(cc(C)c2O1)OCN(CCCO)C3 | > 20 µM | 10.6% | 42.5% | -38.4% | 107% | 74% | -92.1% | 51.9% | 98.7% | -76.3% | 2.29% | 15.3% | 1.56 µM | 2.01 µM | 1.63 µM | 1.47 µM | 1.67 µM | 1.86 µM | 1.78 µM | 1.97 µM | growth at 10 µM (RXF 393): -90.5%
COc1ccc(CCN2COc3cc(C)c4c(c3C2)CC[C@@](C)(CC/C=C(\C)CC/C=C(\C)CCC=C(C)C)O4)cc1OC | – | 13.2% | 75.7% | -22.9% | 86.4% | 99.2% | -98.1% | 50.7% | 112% | -34.3% | -32.6% | 15.4% | 1.46 µM | 1.94 µM | 1.87 µM | 1.63 µM | 1.63 µM | 1.78 µM | 1.85 µM | 1.93 µM | –
CC(C)=CCC/C(C)=C/CC/C(C)=C/CC[C@]1(C)CCc2c3c(cc(C)c2O1)OCN(CCCCCCCCO)C3 | > 20 µM | -69.6% | -97.6% | -85.4% | -52% | -83.8% | -46% | -20.7% | 50.2% | -99% | -23.2% | -57.3% | 0.591 µM | 3.94 µM | 1.51 µM | 3.46 µM | 1.54 µM | 2.71 µM | 0.703 µM | 3 µM | growth at 10 µM (RXF 393): -97.1%
CC(C)=CCC/C(C)=C/CC/C(C)=C/CC[C@]1(C)CCc2c3c(cc(C)c2O1)OCN(CCCCO)C3 | 16.3 µM | -48.2% | -57.1% | -20.8% | – | 57.3% | -79.7% | 54.8% | 99.3% | -84.5% | 79.2% | -2.37% | 15.1 µM | 16.4 µM | 16.2 µM | 12.2 µM | 16.3 µM | 15.5 µM | 8.33 µM | 17.7 µM | growth at 10 µM (RXF 393): -96.3%
CC(C)=CCC/C(C)=C/CC/C(C)=C/CC[C@]1(C)CCc2c3c(cc(C)c2O1)OCN(CCCCCO)C3 | 9.1 µM | 46.1% | 81.6% | 54.6% | 117% | 103% | -83.7% | 92.9% | 98.4% | 20.6% | -16.3% | 58.3% | 4.14 µM | 6.17 µM | 5.71 µM | 4.64 µM | 5.56 µM | 6.47 µM | 3.74 µM | 6.24 µM | –
